Results taken from ChEMBL document CHEMBL1649505, “Activity of telavancin against Staphylococcus aureus strains with various vancomycin susceptibilities in an in vitro pharmacokinetic/pharmacodynamic model with simulated endocardial vegetations” (Antimicrob Agents Chemother, 2009).
In brackets after ≈: the same amount, converted by molar mass. Activity calls are given as the source filed them. No cut-off for these calls is given here.

Assays:
Staphylococcus aureus [1] = assay: Antimicrobial activity against glycopeptide-intermediate Staphylococcus aureus NJ992 by broth microdilution method
Staphylococcus aureus [2] = assay: microbe, parasite or virus in culture; conditions: 494
Staphylococcus aureus [3] = assay: microbe, parasite or virus in culture; conditions: 1199
[4] = Cmax in in vitro pharmacokinetic/pharmacodynamic model at 300 mg for every 8 hrs
Staphylococcus aureus [5] = assay: Antimicrobial activity against heteroresistant glycopeptide-intermediate Staphylococcus aureus 1629 by broth microdilution method; format: functional
Outline: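 MICs determined by broth microdilution at ~5.5 log10 CFU/ml following CLSI guidelines.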

[6] = AUC (0 to 24 hrs) in in vitro pharmacokinetic/pharmacodynamic model at 300 mg for every 8 hrs
Staphylococcus aureus [7] = assay: Antibacterial activity against glycopeptide-intermediate Staphylococcus aureus NJ992 assessed as decrease in bacterial load in in vitro pharmacokinetic/pharmacodynamic model at 1 g for every 12 hrs administered daily after 96 hrs; format: functional, organism-based
Outline: (§1)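 250-ml in vitro PK/PD model holding simulated endocardial vegetations, inoculum ~9 log10 CFU/g. Regimens simulated over 96 h: telavancin 10 mg/kg daily (peak 87.5 μg/ml, t½ 8 h) or vancomycin 1 g every 12 h (trough 10 μg/ml, t½ 6 h). Two SEVs per model removed at 0–96 h, homogenized, diluted and plated on TSA at 35°C for 18–24 h. Detection limit 2 log10 CFU/g; models in duplicate.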

Staphylococcus aureus [8] = assay: Antibacterial activity against glycopeptide-intermediate Staphylococcus aureus NJ992 assessed as decrease in bacterial load in in vitro pharmacokinetic/pharmacodynamic model at 10 mg/kg administered daily after 62 hrs; format: functional, organism-based; parameters: dose 10 mg/kg; outline: as §1
Staphylococcus aureus [9] = assay: Antibacterial activity against methicillin-resistant Staphylococcus aureus 494 assessed as decrease in bacterial load in in vitro pharmacokinetic/pharmacodynamic model at 1 g for every 12 hrs administered daily after 96 hrs; format: functional, organism-based; outline: as §1
Staphylococcus aureus [10] = assay: Antibacterial activity against heteroresistant glycopeptide-intermediate Staphylococcus aureus 1629 assessed as decrease in bacterial load in in vitro pharmacokinetic/pharmacodynamic model at 1 g for every 12 hrs administered daily after 96 hrs; format: functional, organism-based; outline: as §1
Staphylococcus aureus [11] = assay: Antibacterial activity against methicillin-susceptible Staphylococcus aureus 1199 assessed as decrease in bacterial load in in vitro pharmacokinetic/pharmacodynamic model at 1 g for every 12 hrs administered daily after 96 hrs; format: functional, organism-based; outline: as §1
Staphylococcus aureus [12] = assay: Antibacterial activity against heteroresistant glycopeptide-intermediate Staphylococcus aureus 1629 assessed as bacterial load per gram in in vitro pharmacokinetic/pharmacodynamic model at 10 mg/kg administered daily after 96 hrs; format: functional; outline: as §1
Staphylococcus aureus [13] = assay: Antibacterial activity against glycopeptide-intermediate Staphylococcus aureus NJ992 assessed as bacterial load per gram in in vitro pharmacokinetic/pharmacodynamic model at 10 mg/kg administered daily after 96 hrs; format: functional
[14] = AUC (0 to 24 hrs) in in vitro pharmacokinetic/pharmacodynamic model at 10 mg/kg for every 12 hrs; format: ADME, organism-based; parameters: time < 24 hr, dose 10 mg/kg; conditions: in the assay text read “every 24 hrs” for “every 12 hrs”
Outline: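 Central compartment (250 ml glass in vitro PK/PD model holding simulated endocardial vegetations) sampled via injection port at 1, 4, 8, 24, 32, 48, 72 and 96 h. Drug levels measured by agar-well bioassay with Micrococcus luteus ATCC 9341 (zone sizes after 18–24 h at 35°C). Peak, half-life and AUC derived by trapezoidal method. Models run in duplicate; mean ± SD.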

Staphylococcus aureus [15] = assay: Antibacterial activity against methicillin-susceptible Staphylococcus aureus 1199 assessed as bacterial load per gram in in vitro pharmacokinetic/pharmacodynamic model at 10 mg/kg administered daily after 96 hrs; format: functional; outline: as §1
Staphylococcus aureus [16] = assay: Antibacterial activity against heteroresistant glycopeptide-intermediate Staphylococcus aureus 1629 assessed as decrease in bacterial load in in vitro pharmacokinetic/pharmacodynamic model at 10 mg/kg administered daily after 64 hrs; format: functional, organism-based; parameters: dose 10 mg/kg; outline: as §1
[17] = Cmax in in vitro pharmacokinetic/pharmacodynamic model at 1 g for every 12 hrs; format: ADME; parameters: dose 1 g
Outline: (§2)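 Drugs given as boluses into the central compartment of a 250-ml glass in vitro PK/PD model over 96 h. Samples taken via the injection port at 1, 4, 8, 24, 32, 48, 72 and 96 h. […] Half-life, peak and AUC derived by the trapezoidal method. Models run in duplicate; mean ± SD.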

[18] = Half life in in vitro pharmacokinetic/pharmacodynamic model at 1 g for every 12 hrs; format: ADME; outline: as §2
[19] = AUC (0 to 24 hrs) in in vitro pharmacokinetic/pharmacodynamic model at 1 g for every 12 hrs; format: ADME; parameters: dose 1 g, time < 24 hr; outline: as §2
[20] = AUC (0 to 24 hrs) in in vitro pharmacokinetic/pharmacodynamic model at 5 mg/kg for every 24 hrs; format: ADME, organism-based; parameters: time < 24 hr, dose 5 mg/kg; outline: as §2
[21] = Cmax in in vitro pharmacokinetic/pharmacodynamic model at 5 mg/kg for every 24 hrs; format: ADME, organism-based; parameters: dose 5 mg/kg; outline: as §2
[22] = Half life in in vitro pharmacokinetic/pharmacodynamic model at 5 mg/kg for every 24 hrs; format: ADME, organism-based; parameters: dose 5 mg/kg; outline: as §2

CO[C@H]1/C=C/O[C@@]2(C)Oc3c(C)c(O)c4c(O)c(c(/C=N/N5CCN(C)CC5)c(O)c4c3C2=O)NC(=O)/C(C)=C\C=C\[C@H](C)[C@H](O)[C@@H](C)[C@@H](O)[C@@H](C)[C@H](OC(C)=O)[C@@H]1C [RIFAMPIN]
MIC (Staphylococcus aureus [1]): 2050 µg/mL (≈ 2490 µM)
MIC (Staphylococcus aureus [2]): 0.004 µg/mL (≈ 0.00486 µM)
MIC (Staphylococcus aureus [3]): 0.004 µg/mL (≈ 0.00486 µM)
Cmax [4]: 4900 ng/mL
MIC (Staphylococcus aureus [5]): 0.004 µg/mL (≈ 0.00486 µM)
AUC at 24 h [6]: 64.4 µg·h/mL

CCCCCCCCCCNCCN[C@@]1(C)C[C@H](O[C@H]2[C@H](Oc3c4cc5cc3Oc3ccc(cc3Cl)[C@@H](O)[C@@H](NC(=O)[C@@H](CC(C)C)NC)C(=O)N[C@@H](CC(N)=O)C(=O)N[C@H]5C(=O)N[C@H]3C(=O)N[C@H](C(=O)N[C@H](C(=O)O)c5cc(O)c(CNCP(=O)(O)O)c(O)c5-c5cc3ccc5O)[C@H](O)c3ccc(c(Cl)c3)O4)O[C@H](CO)[C@@H](O)[C@@H]2O)O[C@@H](C)[C@H]1O [TELAVANCIN]
Activity (Staphylococcus aureus [7]): inactive
Activity (Staphylococcus aureus [8]): Active
Activity (Staphylococcus aureus [9]): inactive
MIC (Staphylococcus aureus [1]): 0.5 µg/mL (≈ 0.285 µM)
Activity (Staphylococcus aureus [10]): inactive
Activity (Staphylococcus aureus [11]): inactive
MIC (Staphylococcus aureus [2]): 0.125 µg/mL (≈ 0.0712 µM)
CFU/g (Staphylococcus aureus [12]): 4.2 log10 CFU/g
CFU/g (Staphylococcus aureus [13]): 4.1 log10 CFU/g
AUC at 24 h [14]: 969 µg·h/mL
CFU/g (Staphylococcus aureus [15]): 2.8
MIC (Staphylococcus aureus [3]): 0.25 µg/mL (≈ 0.142 µM)
MIC (Staphylococcus aureus [5]): 0.125 µg/mL (≈ 0.0712 µM)
Activity (Staphylococcus aureus [16]): Active

CN[C@H](CC(C)C)C(=O)N[C@H]1C(=O)N[C@@H](CC(N)=O)C(=O)N[C@H]2C(=O)N[C@H]3C(=O)N[C@H](C(=O)N[C@H](C(=O)O)c4cc(O)cc(O)c4-c4cc3ccc4O)[C@H](O)c3ccc(c(Cl)c3)Oc3cc2cc(c3O[C@@H]2O[C@H](CO)[C@@H](O)[C@H](O)[C@H]2O[C@H]2C[C@](C)(N)[C@H](O)[C@H](C)O2)Oc2ccc(cc2Cl)[C@H]1O [VANCOMYCIN]
Cmax [17]: 37000 ng/mL
MIC (Staphylococcus aureus [1]): 8 µg/mL (≈ 5.52 µM)
half-life [18]: 6.2 h
AUC at 24 h [19]: 391 µg·h/mL

GENTAMICIN [listing 1 of 2 here]
AUC [20]: 63.1 µg·h/mL
Cmax [21]: 15800 ng/mL
t1/2 [22]: 3.4 h

GENTAMICIN [listing 2 of 2 here]
MIC (Staphylococcus aureus [5]): 0.25 µg/mL
